Measured values from ChEMBL document CHEMBL1126205, “Novel spirosuccinimides with incorporated isoindolone and benzisothiazole 1,1-dioxide moieties as aldose reductase inhibitors and antihyperglycemic agents” (1992).
Activity calls are given as the source filed them. No cut-off for these calls is given here.

How the values were obtained:
Rattus norvegicus [1] = test: In vivo galactitol inhibitory activity measured by its ability to inhibit galactitol accumulation in lens at 10 mg/Kg/day; type: functional; conditions: Lens of camera-type eye
Procedure, shortened: (§1)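 Rats (n = 6) fed 20% galactose for 4 days, with compound given in the diet at the stated mg/kg per day. Galactitol accumulation in lens, sciatic nerve or diaphragm is scored as percent inhibition versus the non-treated group, as means of 3–8 drug-treated tissue samples. Dunnett's multiple comparison test applies; NS means p > 0.05.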

[2] = target: Aldo-keto reductase family 1 member B1 (Bos taurus) (UniProt P16116); test: In vitro aldose reductase inhibitory activity measured by NADPH-dependent inhibition of glyceraldehyde reduction in a partially purified bovine lens preparation at 10E-6 M
Procedure, shortened: (§2)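 Aldose reductase partially purified from bovine lens. Inhibition of NADPH-dependent glyceraldehyde reduction is measured at the single stated concentration and reported as percent inhibition, the mean of two determinations.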

Mus musculus = test: Antihyperglycemic activity measured as percent decrease in mice plasma glucose at 100 mg/Kg/day; type: functional
Procedure, shortened: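 Male db/db (C57BL/KsJ) mice, 4–6 per group, dosed at 100 mg/kg per day. Plasma glucose of the drug-treated group is expressed as percent decrease relative to a vehicle-treated control group. Values are mean ± SE, with p < 0.05 marked.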

[3] = target: Aldo-keto reductase family 1 member B1 (Bos taurus) (UniProt P16116); test: In vitro aldose reductase inhibitory activity measured by NADPH-dependent inhibition of glyceraldehyde reduction in a partially purified bovine lens preparation at 10E-7 M; procedure, shortened: as §2
Rattus norvegicus [4] = test: In vivo galactitol inhibitory activity measured by its ability to inhibit galactitol accumulation in diaphragm at 10 mg/Kg/day; type: functional; procedure, shortened: as §1
Rattus norvegicus [5] = test: In vivo galactitol inhibitory activity measured by its ability to inhibit galactitol accumulation in sciatic nerve at 10 mg/Kg/day; type: functional; conditions: Rattus norvegicus, Sciatic nerve
Procedure, shortened: (§3)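 Rats (n = 6) fed 20% galactose for 4 days, with compound given in the diet at the stated daily dose. Galactitol accumulation was measured in lens, sciatic nerve and diaphragm, and % inhibition was taken versus the nontreated group. Means are from three to eight drug-treated tissue samples. Dunnett's multiple comparison test was applied, with p > 0.05 reported as not significant.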

[6] = target: Aldo-keto reductase family 1 member B1 (Bos taurus) (UniProt P16116); test: NADPH-dependent inhibition of glyceraldehyde reduction by partially purified aldose reductase from bovine lens at 10e-5 M
Procedure, shortened: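 Partially purified aldose reductase from bovine lens. Inhibition of NADPH-dependent glyceraldehyde reduction was measured at a single test concentration. Values are % inhibition of enzymatic activity, mean of two determinations.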

Rattus norvegicus [7] = test: In vivo galactitol inhibitory activity measured by its ability to inhibit galactitol accumulation in sciatic nerve at 3 mg/Kg/day; NS=Not significant (% Inhibition); type: functional, organism-based; procedure, shortened: as §3
Rattus norvegicus [8] = test: In vivo galactitol inhibitory activity measured by its ability to inhibit galactitol accumulation in lens at 3 mg/Kg/day; NS=Not significant (% Inhibition); type: functional, organism-based; conditions: Lens of camera-type eye; procedure, shortened: as §1
Rattus norvegicus [9] = test: In vivo galactitol inhibitory activity measured by its ability to inhibit galactitol accumulation in diaphragm at 3 mg/Kg/day; NS=Not significant (% Inhibition); type: functional, organism-based; procedure, shortened: as §1
Rattus norvegicus [10] = test: In vivo galactitol inhibitory activity measured by its ability to inhibit galactitol accumulation in lens at 10 mg/Kg/day; NS=Not significant (% Inhibition); type: functional; conditions: Lens of camera-type eye; procedure, shortened: as §1
Rattus norvegicus [11] = test: In vivo galactitol inhibitory activity measured by its ability to inhibit galactitol accumulation in sciatic nerve at 10 mg/Kg/day; NS=Not significant (% Inhibition); type: functional, organism-based; procedure, shortened: as §3
Rattus norvegicus [12] = test: In vivo galactitol inhibitory activity measured by its ability to inhibit galactitol accumulation in lens at 6 mg/Kg/day; NS=Not significant (% Inhibition); type: functional, organism-based; conditions: Lens of camera-type eye; procedure, shortened: as §1
Rattus norvegicus [13] = test: In vivo galactitol inhibitory activity measured by its ability to inhibit galactitol accumulation in sciatic nerve at 6 mg/Kg/day; NS=Not significant (% Inhibition); type: functional, organism-based; procedure, shortened: as §3
Rattus norvegicus [14] = test: In vivo galactitol inhibitory activity measured by its ability to inhibit galactitol accumulation in diaphragm at 6 mg/Kg/day; type: functional; procedure, shortened: as §1

| Structure (SMILES) | inhibition [2] [%] | Decrease (Mus musculus) [%] | further results |
| --- | --- | --- | --- |
| O=C1CC2(C(=O)N1)C(=O)N(Cc1ccc(Br)cc1F)c1c(Cl)cccc12 (stereo unspecified) | 92 | <15 | inhibition in vivo at 10 mg/kg/day (Rattus norvegicus [1]): 36%; inhibition [3]: 83%; inhibition in vivo at 10 mg/kg/day (Rattus norvegicus [4]): 84%; inhibition in vivo at 10 mg/kg/day (Rattus norvegicus [5]): 86% |
| O=C1CC2(C(=O)N1)c1ccccc1S(=O)(=O)N2Cc1c(F)c(F)c(F)c(F)c1F (stereo unspecified) |  | <15 |  |
| Nc1ccc(CN2C3(CC(=O)NC3=O)c3ccccc3S2(=O)=O)cc1 (stereo unspecified) |  | <15 |  |
| O=C(O)CN1C2(CC(=O)NC2=O)c2ccccc2S1(=O)=O (stereo unspecified) |  |  | inhibition [6]: 0% |
| O=C1CC2(C(=O)N1)c1ccccc1S(=O)(=O)N2Cc1ccccc1 (stereo unspecified) | 0 | <15 | inhibition [6]: 45% |
| CSc1ccc2c(c1)C(=O)N(C)C21CC(=O)NC1=O (stereo unspecified) | 60 | <15 | inhibition (Rattus norvegicus [7]): inactive; inhibition (Rattus norvegicus [8]): inactive; inhibition (Rattus norvegicus [9]): inactive |
| O=C1CC2(C(=O)N1)c1ccccc1C(=O)N2Cc1ccc(I)cc1 (stereo unspecified) |  | <15 |  |
| O=C1CC2(C(=O)N1)c1ccccc1S(=O)(=O)N2Cc1ccccc1F (stereo unspecified) |  | <15 |  |
| CN1C2(CC(=O)NC2=O)c2ccccc2S1(=O)=O (stereo unspecified) | 0 | <15 | inhibition [6]: 40% |
| O=C1CC2(C(=O)N1)c1ccccc1C(=O)N2Cc1c(F)cccc1Cl (stereo unspecified) |  | <15 |  |
| CCCCN1C2(CC(=O)NC2=O)c2ccccc2S1(=O)=O (stereo unspecified) |  | <15 |  |
| Cc1oc(-c2ccccc2)nc1CCOc1ccc(N2C3(CC(=O)NC3=O)c3ccccc3S2(=O)=O)cc1 (stereo unspecified) |  | <15 |  |
| O=C1CC2(C(=O)N1)c1ccccc1S(=O)(=O)N2Cc1ccc(C(F)(F)F)cc1 (stereo unspecified) | 0 | <15 | inhibition [6]: 34% |
| CCCCN1C(=O)c2ccccc2C12CC(=O)NC2=O (stereo unspecified) | 0 | <15 |  |
| O=C1CC2(C(=O)N1)c1ccccc1C(=O)N2Cc1ccccc1 (stereo unspecified) |  | 22 |  |
| CCCCCc1ccc(CN2C(=O)c3ccccc3C23CC(=O)NC3=O)cc1 (stereo unspecified) |  | <15 |  |
| O=C1CC2(C(=O)N1)c1ccccc1S(=O)(=O)N2CCc1ccc(Br)cc1 (stereo unspecified) |  | 25 | inhibition [6]: 0% |
| CSc1ccc(CN2C3(CC(=O)NC3=O)c3ccccc3S2(=O)=O)cc1 (stereo unspecified) |  | <15 |  |
| CN1C(=O)c2ccc(Cl)cc2C12CC(=O)NC2=O (single isomer, unassigned; (+)) | 82 |  | inhibition [3]: 39% |
| CN1C(=O)c2cc(Br)ccc2C12CC(=O)NC2=O (stereo unspecified) | 71 | <15 | inhibition (Rattus norvegicus [10]): inactive; inhibition (Rattus norvegicus [11]): inactive; inhibition (Rattus norvegicus [12]): inactive; inhibition (Rattus norvegicus [7]): inactive; inhibition (Rattus norvegicus [8]): inactive; inhibition (Rattus norvegicus [9]): inactive; inhibition (Rattus norvegicus [13]): inactive; inhibition in vivo at 6 mg/kg/day (Rattus norvegicus [14]): 27%; inhibition [3]: 27%; inhibition in vivo at 10 mg/kg/day (Rattus norvegicus [4]): 39% |
| O=C1CC2(C(=O)N1)c1ccccc1S(=O)(=O)N2Cc1ccc(Br)cc1Cl (stereo unspecified) |  | <15 |  |
| O=C1CC2(C(=O)N1)c1ccccc1S(=O)(=O)N2Cc1ccc(I)cc1 (stereo unspecified) |  | <15 |  |
| CCN1C2(CC(=O)NC2=O)c2ccccc2S1(=O)=O (stereo unspecified) |  | <15 |  |
| O=C1CC2(C(=O)N1)c1ccccc1S(=O)(=O)N2Cc1cccc(Br)c1 (stereo unspecified) |  | <15 |  |

| Structure (SMILES) | inhibition [2] [%] | Decrease (Mus musculus) [%] | further results |
| --- | --- | --- | --- |
| Cc1oc(-c2ccccc2)nc1CCOc1ccc(CN2C3(CC(=O)NC3=O)c3ccccc3S2(=O)=O)cc1 (stereo unspecified) |  | <15 |  |
| Cc1cc(CN2C3(CC(=O)NC3=O)c3ccccc3S2(=O)=O)ccc1Br (stereo unspecified) |  | <15 |  |
| O=C1CC2(C(=O)N1)c1ccccc1S(=O)(=O)N2Cc1ccc2ccccc2c1Br (stereo unspecified) | 25 | <15 | inhibition [6]: 59% |
| CC(C)(C)c1ccc(CN2C(=O)c3ccccc3C23CC(=O)NC3=O)cc1 (stereo unspecified) |  | <15 |  |
| O=C1CC2(C(=O)N1)c1ccccc1S(=O)(=O)N2Cc1ccc(Cl)cc1Cl (stereo unspecified) |  | 19 |  |
| O=C1CC2(C(=O)N1)c1ccccc1S(=O)(=O)N2Cc1ccc(Br)cc1F (stereo unspecified) | 0 | 48 | inhibition [6]: 52% |
| O=C1CC2(C(=O)N1)c1ccccc1S(=O)(=O)N2CCCCc1ccc(Cl)cc1 (stereo unspecified) |  | 20 |  |
| CN1C(=O)c2ccc([N+](=O)[O-])cc2C12CC(=O)NC2=O (stereo unspecified) | 77 | <15 | inhibition (Rattus norvegicus [7]): inactive; inhibition (Rattus norvegicus [8]): inactive; inhibition (Rattus norvegicus [9]): inactive; inhibition [3]: 32% |
| Cc1cc(Br)ccc1CN1C2(CC(=O)NC2=O)c2ccccc2S1(=O)=O (stereo unspecified) |  | <15 |  |
| O=C1CC2(C(=O)N1)c1ccccc1S(=O)(=O)N2Cc1ccc([N+](=O)[O-])cc1 (stereo unspecified) | 0 | <15 | inhibition [6]: 37% |
| O=C1CC2(C(=O)N1)c1ccccc1S(=O)(=O)N2Cc1ccc(Br)cc1 (stereo unspecified) |  | 37 |  |
| COc1ccc2c(c1)C(=O)N(C)C21CC(=O)NC1=O (stereo unspecified) | 56 | <15 | inhibition (Rattus norvegicus [7]): inactive; inhibition (Rattus norvegicus [8]): inactive; inhibition (Rattus norvegicus [9]): inactive |
| O=C1CC2(C(=O)N1)c1ccccc1C(=O)N2Cc1cccc(Br)c1 (stereo unspecified) |  | <15 |  |
| O=C1CC2(C(=O)N1)c1ccccc1S(=O)(=O)N2c1ccc(Br)cc1 (stereo unspecified) |  | <15 | inhibition [6]: 0% |
| CCC(CC)N1C2(CC(=O)NC2=O)c2ccccc2S1(=O)=O (stereo unspecified) |  | 31 |  |
| Cc1oc(-c2ccccc2)nc1CCN1C2(CC(=O)NC2=O)c2ccccc2S1(=O)=O (stereo unspecified) |  | <15 |  |
| O=C1CC2(C(=O)N1)c1ccccc1S(=O)(=O)N2Cc1ccc(-c2ccccc2)cc1 (stereo unspecified) | 15 | <15 | inhibition [6]: 54% |
| O=C1CC2(C(=O)N1)c1ccccc1C(=O)N2Cc1ccc(Br)cc1 (stereo unspecified) |  | <15 |  |
| O=C1CC2(C(=O)N1)c1ccccc1S(=O)(=O)N2Cc1ccc(F)cc1 (stereo unspecified) |  | <15 |  |
| O=C1CC2(C(=O)N1)c1ccccc1S(=O)(=O)N2Cc1ccc2ccccc2c1 (stereo unspecified) | 20 | <15 | inhibition [6]: 57% |
| CC(=O)Nc1ccc(CN2C3(CC(=O)NC3=O)c3ccccc3S2(=O)=O)cc1 (stereo unspecified) |  | <15 |  |
| CN1C(=O)c2ccc(Cl)cc2C12CC(=O)NC2=O (stereo in doubt; 32) | 80 |  | inhibition (Rattus norvegicus [12]): inactive; inhibition [3]: 37% |
| CN1C(=O)c2cc3ccccc3cc2C12CC(=O)NC2=O (stereo unspecified) | 82 | <15 | inhibition in vivo at 10 mg/kg/day (Rattus norvegicus [1]): 14%; inhibition [3]: 37%; inhibition in vivo at 10 mg/kg/day (Rattus norvegicus [4]): 59%; inhibition in vivo at 10 mg/kg/day (Rattus norvegicus [5]): 47% |
| O=C1CC2(C(=O)N1)c1ccccc1S(=O)(=O)N2Cc1ccc(Oc2ccccc2)cc1 (stereo unspecified) | 24 | <15 | inhibition [6]: 67% |
